{"source": "ChEMBL document CHEMBL4513216", "about": "“Probing the Open Global Health Chemical Diversity Library for Multistage-Active Starting Points for Next-Generation Antimalarials” (ACS Infect Dis, 2020)", "data": [{"experiment": "Toxicity liver stage against HepG2, at 10uM", "assay_type": "cell-based", "design": "test concentration 10 uM, cell line HepG2-A16-CD81EGFP", "settings": "human, HepG2-A16-CD81EGFP cells; read-out: INHIBITION", "how_it_was_run": "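Uninfected HepG2-A16-CD81EGFP cells, 3 × 10^3 per well, 1536-well, plated on prespotted compound at 10 μM final, parasite-free screening media added to match infected plates; puromycin 10 μM positive, DMSO 0.5% negative; run in parallel with 48 h PbLuc assay at 37 °C, 5% CO2; viability by CellTiter-Glo luminescence, normalized to controls.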", "units": {"cytotoxicity at 10 µM": "%"}, "values": [{"smiles": "O=C(OCC1CCCN(C(=O)c2ccccc2)C1)c1cscn1", "note": "(stereo unspecified)", "cytotoxicity at 10 µM": -9.92}, {"smiles": "O=C(c1cc(=O)[nH]c(=O)[nH]1)N1CCCC(CO)(CC2CC2)C1", "note": "(stereo unspecified)", "cytotoxicity at 10 µM": -3.02}, {"smiles": "O=S(=O)(Cc1ccccc1Cl)N1CCC2(CC1)OCCS2", "cytotoxicity at 10 µM": 0.649}, {"smiles": "COC(=O)c1ccc(N2CCN(C(=O)CC(F)(F)F)C(C)C2)cc1", "note": "(stereo unspecified)", "cytotoxicity at 10 µM": 4.42}, {"smiles": "CCn1ccc(NC(=O)CN2C(=O)C(C)(C)c3ccccc32)n1", "cytotoxicity at 10 µM": -16.9}, {"smiles": "CC(=O)N1CCCC1C(=O)NCCOc1ccc(C(C)C)cc1", "note": "(stereo unspecified)", "cytotoxicity at 10 µM": -5.26}, {"smiles": "O=C1CC2(CCN(c3nncs3)C2)CN1c1ccccc1", "note": "(stereo unspecified)", "cytotoxicity at 10 µM": -8.25}, {"smiles": "COC(=O)NCC(=O)N(C)Cc1csc(-c2cccs2)n1", "cytotoxicity at 10 µM": -2.67}, {"smiles": "CN(C)C(=O)CN1CCN(C(=O)Cc2csc(-c3ncccn3)n2)CC1", "cytotoxicity at 10 µM": -8.52}, {"smiles": "O=C1NCc2ccccc2CC12CCN(Cc1ccccc1Cl)CC2", "cytotoxicity at 10 µM": 5.86}, {"smiles": "COc1ccc(-c2cc(C3CCOC3)c(C#N)c(N)n2)cn1", "note": "(stereo unspecified)", "cytotoxicity at 10 µM": 10.2}, {"smiles": "O[C@H]1CC[C@@H](Cc2cc(-c3ccccn3)on2)O[C@@H]1CNCC1CC1", "cytotoxicity at 10 µM": -4.05}, {"smiles": "O=C(NCc1nnc2n1CCC2)c1cccc(Br)c1", "cytotoxicity at 10 µM": -0.115}, {"smiles": "O=C(C1CC1)N1CCC[C@]2(C[C@@H](OCc3ccncc3)CO2)C1", "cytotoxicity at 10 µM": 6.46}, {"smiles": "O=c1c2c[nH]c(N3CCC(O)CC3)nc-2cn1Cc1cccc(F)c1", "cytotoxicity at 10 µM": 20.6}, {"smiles": "Cc1nc(-c2ccc(CC(=O)N3CCNC(=O)C3)cc2)cs1", "cytotoxicity at 10 µM": 6.14}, {"smiles": "COc1ccc(OC)c(C(C)NC(=O)Nc2nnc(C)s2)c1", "note": "(stereo unspecified)", "cytotoxicity at 10 µM": 14.7}, {"smiles": "COc1c(C2CCCN2C(=O)c2ccco2)c(C)nn1C", "note": "(stereo unspecified)", "cytotoxicity at 10 µM": -1.68}, {"smiles": "CN(C)C[C@@H]1CCC[C@@H]2CN(c3cccnc3)C[C@@H]21", "cytotoxicity at 10 µM": -11.9}, {"smiles": "OC1(CNCCN2CCc3ccccc32)CNCCOC1", "note": "(stereo unspecified)", "cytotoxicity at 10 µM": 10.7}, {"smiles": "Oc1cc(C2CCCCN2Cc2ccsc2)nc(-c2ccncc2)n1", "note": "(stereo unspecified)", "cytotoxicity at 10 µM": 9.89}, {"smiles": "COc1ccc2c(CN3CCCN(Cc4ccncc4)CC3)n[nH]c2c1", "cytotoxicity at 10 µM": -4.32}, {"smiles": "O=C1[C@@H]2CC[C@@H](CN(Cc3ccccc3OC(F)F)C2)N1CC1CC1", "cytotoxicity at 10 µM": -6.17}, {"smiles": "COCCc1noc(CN2CCCCC2Cn2nc(C)cc2C)n1", "note": "(stereo unspecified)", "cytotoxicity at 10 µM": 0.962}, {"smiles": "CN(C)c1ncnc2c1CCN(CC1CCCC1)CC2", "cytotoxicity at 10 µM": 1.03}, {"smiles": "COCCC(=O)N1CCC(NC(=O)c2cscc2C)CC1", "cytotoxicity at 10 µM": -14.2}, {"smiles": "CCOCCC(=O)N1CCCCC1CCn1cccn1", "note": "(stereo unspecified)", "cytotoxicity at 10 µM": -0.168}, {"smiles": "c1ccc2sc(CN3CCOC(Cn4cccn4)C3)nc2c1", "note": "(stereo unspecified)", "cytotoxicity at 10 µM": -10.2}, {"smiles": "CCCOc1cccc(-c2nc3c([nH]2)CCNC3)c1", "cytotoxicity at 10 µM": -3.38}, {"smiles": "O=C(Cn1cc(C2CC2)nn1)NC(c1cc(F)ccc1F)C1CC1", "note": "(stereo unspecified)", "cytotoxicity at 10 µM": -12.6}, {"smiles": "Cc1cccc(CN2C(=O)CC[C@H]3[C@@H]2CCN3CC(=O)N(C)C)n1", "cytotoxicity at 10 µM": -71.7}, {"smiles": "Cc1ccnc(NC(=O)CCNC(=O)c2ccccc2Cl)c1", "cytotoxicity at 10 µM": -2.66}, {"smiles": "O=C(Cc1ccc(O)c(Cl)c1)N1CCCCC1CCn1cccn1", "note": "(stereo unspecified)", "cytotoxicity at 10 µM": -13.6}, {"smiles": "COCCc1noc(CN2CCC(c3ccccc3C(=O)O)C2)n1", "note": "(stereo unspecified)", "cytotoxicity at 10 µM": -3.03}, {"smiles": "Cc1nc(N)sc1C(=O)N1CCCC(c2nccn2CCCN(C)C)C1", "note": "(stereo unspecified)", "cytotoxicity at 10 µM": -6.82}, {"smiles": "CC(C)Nc1nc(N2CCCC2)nc2c1CCN(S(C)(=O)=O)CC2", "cytotoxicity at 10 µM": 6.43}, {"smiles": "O=S(=O)(NC1CC1)c1cccc(Br)c1", "cytotoxicity at 10 µM": -3.52}, {"smiles": "C=C(C)COc1cccc(C(=O)N(CC)Cc2nc(COC)no2)c1", "cytotoxicity at 10 µM": -18}, {"smiles": "O=C(O)CC1CN(Cc2ccccc2)CCO1", "note": "(stereo unspecified)", "cytotoxicity at 10 µM": 6.54}, {"smiles": "O=C(c1ccc(=O)[nH]c1)N1CCC(Oc2cccc(C(F)(F)F)c2)CC1", "cytotoxicity at 10 µM": 2.26}, {"smiles": "CC(C)CC(=O)N(C)Cc1nc(C(F)(F)F)cs1", "cytotoxicity at 10 µM": 8.32}, {"smiles": "CCc1n[nH]c(C2CN(CCCS(C)(=O)=O)CCO2)n1", "note": "(stereo unspecified)", "cytotoxicity at 10 µM": -3.48}, {"smiles": "CCn1ncc(Cn2cc(Cl)c(N)n2)c1C", "cytotoxicity at 10 µM": -8.55}, {"smiles": "CCSc1ccc(C(=O)N2CCCCC2C(=O)N2CCCC2)cn1", "note": "(stereo unspecified)", "cytotoxicity at 10 µM": 10.5}, {"smiles": "O=C(NCCC1CCCO1)c1ccccc1N1CCOCC1", "note": "(stereo unspecified)", "cytotoxicity at 10 µM": -10.8}, {"smiles": "O=C(O)c1ccccc1-n1cnc(CN2CCCc3ccccc32)c1", "cytotoxicity at 10 µM": 6.58}, {"smiles": "CCc1noc(CNCC2CCCN2c2cccnn2)n1", "note": "(stereo unspecified)", "cytotoxicity at 10 µM": 2.11}, {"smiles": "Cn1nc(CNC(=O)c2cccc(C(F)(F)F)c2)c2c1CCOC2", "cytotoxicity at 10 µM": 4.07}, {"smiles": "CC(C)Nc1nc(C(=O)Nc2ccccn2)cs1", "cytotoxicity at 10 µM": 5.15}, {"smiles": "CC(C)(CN)NS(=O)(=O)c1cccc(F)c1F", "cytotoxicity at 10 µM": -5.7}, {"smiles": "COCCN1CC[C@H]2CN(c3cc(OC)ncn3)C[C@@H]2C1=O", "cytotoxicity at 10 µM": 10.3}, {"smiles": "Cc1cc(S(C)(=O)=O)c(C)c(S(=O)(=O)N2CCN(C)CC2)c1", "cytotoxicity at 10 µM": 11.7}, {"smiles": "CCCc1nnc(N[C@H](C)c2ccc(OC)cc2)o1", "cytotoxicity at 10 µM": -19.9}, {"smiles": "CSCCC(Nc1nc(C)cc(C)n1)C(=O)NC1CC1", "note": "(stereo unspecified)", "cytotoxicity at 10 µM": -15.3}, {"smiles": "c1ccc(NC[C@@H]2CCC[C@@H]3CN(c4ncccn4)C[C@@H]32)nc1", "cytotoxicity at 10 µM": -106}, {"smiles": "Cc1nc(-c2cccc(C(=O)N(C)CC(C)O)c2)cs1", "note": "(stereo unspecified)", "cytotoxicity at 10 µM": 2.68}]}]}
